CaV13 FRET inh – Primary screen for inhibitors of IQ motif and Ca2+-dependent inactivation inhibitor domain binding in CACNA1D, Förster resonance energy transfer in living cells, …; HEK cells, CFP/YFP FRET ICDI-IQ, plate reader, 10 min; percent FRET-ratio fall versus neutral wells; inhibition, % at 12.3 µM; hit rate 0.098% among 340,000;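 active = mean replicate inhibition of at least 30% and at least 1% of replicates passing that level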;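 also: 0% = median of the neutral control wells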
CAL PDZ FP-1 – human CAL PDZ-peptide interaction inhibition; Q9HD26; purified CAL PDZ, TMR-peptide fluorescence polarization, 1 h; inhibition, % at 20 µM; hit rate 0.02% among 330,000; AID 504414;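 active = highest replicate inhibition of at least 40%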;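 also: plate controls were DMSO neutral control wells for no effect and unlabeled competitor peptide control wells for full effect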
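Test system: purified CerCALP PDZ construct; Compound dosing: one concentration, 20 µM compound; Also added: TMR-labelled reporter peptide T*-PRC34 bound in PDZ groove; Read-out: inhibition from polarization loss; Controls: unlabelled peptide and DMSO controls; Signal: FP readout, S and P plane fluorescence; Incubation: 1 h at RT.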
ARNT TACC3 PPI – disruptors of human ARNT/TACC3 interaction; hit rate 0.66% among 390,000; Q9Y6A5; inhibition, % at 9.99 µM; AlphaScreen His-ARNT PAS-B/GST-TACC3 binding, luminescence; TACC3 fragment carries E629A point mutation; AID 623870;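 active = mean inhibition of replicates at least 50% and at least half of replicates each reaching 50%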;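 also: 0% = complete ARNT plus TACC3 wells and 100% = ARNT alone without TACC3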
CAL PDZ FP-2 – CAL PDZ (human) peptide binding inhibition. purified CAL PDZ, TMR-peptide fluorescence polarization, 1 h. inhibition, % at 24.9 µM. hit rate 0.92% among 300,000. AID 602252;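 active = mean inhibition of at least 30% with at least half of replicates also reaching 30%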;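 also: 0% = DMSO neutral control and 100% = excess unlabeled competitor peptide PRC23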
Starred values were filed as active, the others as inactive; / = no result shown; + = active, no number. Compounds with a hit are over-represented: about 1.2% of the library has one in this group of screens.

SMILES	CaV13 FRET inh	CAL PDZ FP-1	ARNT TACC3 PPI	CAL PDZ FP-2
C[C@@H]1CN([C@H](C)CO)C(=O)c2cc(NS(=O)(=O)c3ccccc3)ccc2O[C@@H](C)CCCCO[C@@H]1CN(C)CC1CC1	/	/	-2.1	/
CO[C@@H]1CN(C)C(=O)c2ccc(NS(C)(=O)=O)cc2OC[C@@H](C)N(CCC(F)(F)F)C[C@@H]1C	/	/	-3.3	/
O=C(Nc1nnc(-c2ccccc2Cl)o1)c1cccnc1	-7.4	-3.1	53.9*	/
S=C(N/N=C/c1ccc2ncccc2c1)Nc1ccccc1	-4.5	-2.6	4.8	32.9*
C[C@@H]1CN([C@@H](C)CO)C(=O)c2cc(-c3ccccc3)cnc2O[C@H]1CN(C)C(=O)Cc1ccccn1	/	/	-2.7	/
CCOc1ccc(S(=O)(=O)NC(Cc2cnc[nH]2)C(=O)O)cc1 (stereo not drawn)	-18.6	-3.2	15.8	-2.4
C[C@@H]1CN([C@H](C)CO)C(=O)c2cc(C#C[C@@H](C)O)cnc2O[C@H]1CN(C)C(=O)Cc1ccncc1	/	/	5.5	/
CCCN(CCC)C(=O)C1CCCN1S(=O)(=O)c1cccc2nsnc12 (stereo not drawn)	-5.5	-0.1	-6.4	1.0
O=C(c1cccc(Cl)c1)N1CCC(C(=O)N2CCN(Cc3ccccc3)CC2)CC1	-6.3	-0.1	-4.7	45.2*
O=C(Nc1cc(Cl)cc(Cl)c1)N1CCCN(Cc2ccccc2)CC1	-3.7	-0.8	-1.1	37.4*
CC(=O)N1CCN(c2ccc(NC(=O)c3ccc(Cl)cc3)cc2)CC1	-2.6	-3.7	5.5	1.5
CCOc1ccccc1C(=O)NCC(=O)OCc1csc(CC(=O)Nc2ccc(C)cc2)n1	-5.9	-0.1	-1.6	64.9*
Cc1noc(C)c1NC(=O)N(C)C[C@@H]1Oc2ccc(NC(=O)Nc3ccccc3)cc2CC(=O)N([C@@H](C)CO)C[C@H]1C	/	/	-0.3	/
O=C(COc1ccc(-c2nnco2)cc1)N1CCN(S(=O)(=O)c2ccc3ccccc3c2)CC1	-4.7	1.0	-10.7	42.3*
COc1ccc(NC(=O)c2cn(-c3ccccc3)nc2-c2ccncc2)cc1	-3.5	-2.5	-3.1	1.1
CCN(CC)S(=O)(=O)c1ccc(N2CC(C(=O)NCCC3=CCCCC3)CC2=O)cc1 (stereo not drawn)	-5.4	-1.6	-7.6	45.2*
COc1ccccc1Nc1ccc2c(O)cc(S(=O)(=O)O)cc2c1	-6.3	0.7	+	3.2
Cc1noc(C)c1NC(=O)Nc1ccc2c(c1)CC(=O)N([C@@H](C)CO)C[C@@H](C)[C@@H](CN(C)C(=O)Nc1ccc(C(F)(F)F)cc1)O2	/	/	-6.6	/
COc1ccc(C(=O)NC(=S)NNC(=O)c2cccnc2)cc1	-2.5	-1.3	40.0	-2.7
O=C(NC(N1CCCC1)C(Cl)(Cl)Cl)c1ccccc1 (stereo not drawn)	/	-0.2	-8.0	-3.6
Cc1noc(C)c1NC(=O)Nc1ccc2c(c1)C(=O)N([C@H](C)CO)C[C@H](C)[C@H](CN(C)S(=O)(=O)c1ccc(Cl)cc1)OCCCC[C@@H](C)O2	/	/	1.0	/
CC(C)NC(=O)N(C)C[C@H]1OCCCC[C@H](C)Oc2ccc(NS(=O)(=O)c3cccs3)cc2C(=O)N([C@@H](C)CO)C[C@@H]1C	/	/	-13.7	/
CN(Cc1ccccc1)S(=O)(=O)c1ccc(N2CCOCC2)nc1	-2.0	1.0	0.1	72.6*
CN(C)C(=O)CSc1nc2cc(S(=O)(=O)N3CCOCC3)ccc2o1	-9.2	-0.1	0.8	90.3*
CCC(=O)N1C[C@@H](C)[C@@H](OC)CN(C)C(=O)c2cc(NC(=O)NC(C)C)ccc2OC[C@H]1C	/	/	-4.3	/
SMILES	CaV13 FRET inh	CAL PDZ FP-1	ARNT TACC3 PPI	CAL PDZ FP-2
O=C(O)c1cccc(Nc2nc(-c3cc4ccccc4oc3=O)cs2)c1	76.9*	-0.6	24.5	3.3
O=C(OCc1csc(-c2ccccc2)n1)C1=NN(c2ccccc2)C(=O)CC1	-5.3	-0.3	2.3	30.5*
COc1ccc(-c2[nH]ncc2CNC(C)CCn2cccn2)cc1F (stereo not drawn)	-6.2	-0.2	4.5	51.0*
C[C@@H]1CN([C@H](C)CO)C(=O)c2cccc(NC(=O)c3ccc(-c4nccs4)cc3)c2O[C@@H]1CN(C)Cc1ccc(C(=O)O)cc1	/	/	-2.4	/
O=S(=O)(O)c1cc(O)c2ccc(Nc3ccccc3)cc2c1	-6.2	0.2	12.3	/
COc1cc(OC)cc(C(=O)NC(=S)NNC(=O)c2cnccn2)c1	-4.5	-0.5	66.0*	1.3
O=S(=O)(c1ccc2c(c1)OCCO2)N(Cc1ccc(F)cc1)Cc1nnc(-c2cccs2)o1	-3.5	-2.0	-0.7	42.9*
Cc1noc(C)c1S(=O)(=O)Nc1ccc2c(c1)C(=O)N([C@@H](C)CO)C[C@H](C)[C@H](CN(C)Cc1ccc(Cl)c(Cl)c1)O2	/	/	1.2	/
CCC(C)(C(=O)NC1CCCCC1)N(C(=O)CNC(C)=O)c1c(C)n(C)n(-c2ccccc2)c1=O (stereo not drawn)	/	-2.3	-0.6	2.3
O=C(CSc1nnc(-c2ccncc2)o1)Nc1ccccc1Cl	-0.6	-0.8	-4.4	-4.1
COc1ccc(S(=O)(=O)Nc2ccc3c(c2)[C@@H]2C[C@@H](CC(=O)NCC4CC4)O[C@H](CO)[C@@H]2O3)cc1	/	/	-0.1	/
CC1(C)Cc2ccccc2C2=NNC(=O)C2=N1	-4.1	0.7	60.6*	-6.2
CCOc1cc2[nH]c(=O)n(CCC(=O)NCCc3ccc(OC)c(OC)c3)c(=O)c2cc1OCC	-4.1	-0.5	-8.3	61.6*
COc1ccc(CSc2nncn2N)cc1Br	-2.0	-0.7	+	-0.9
Cc1c(N(C)S(=O)(=O)c2ccc(Cl)c(C(=O)NCC(C)(C)N3CCOCC3)c2)c(=O)n(-c2ccccc2)n1C	-2.3	-0.9	-2.0	35.1*
COc1cc(OC)cc(C(=O)OC(C)C(=O)NC2CCCc3ccccc32)c1 (stereo not drawn)	-5.2	-0.4	-3.3	61.2*
Cc1ccc(N(C)C(=O)C2CCCN2S(=O)(=O)c2cccc3nsnc23)cc1 (stereo not drawn)	-15.9	0.6	-4.8	69.8*
CCCCNC(=O)CN1C(=O)c2cccc(N)c2C1=O	-15.6	-0.8	-21.6	65.8*
O=C(Nc1nc(-c2ccccn2)cs1)c1ccc(-c2ccccc2F)o1	-15.1	-2.4	43.5	2.5
CC(C)CC#Cc1cnc2c(c1)C(=O)N([C@H](C)CO)C[C@H](C)[C@H](CN(C)C(=O)CN1CCOCC1)O2	/	/	-8.6	/
Cc1cc2c3c([nH]c2cc1S(=O)(=O)NCc1ccc(CN2CCCCCC2)o1)CC(C)(C)CC3=O	-1.9	-1.9	3.2	45.7*
Cc1noc(C)c1S(=O)(=O)Nc1ccc2c(c1)C(=O)N([C@@H](C)CO)C[C@@H](C)[C@@H](CN(C)Cc1ccc3c(c1)OCO3)OCCCC[C@@H](C)O2	/	/	-0.9	/
Fc1ccccc1-c1ccc(/C=N/Nc2nc3ccccc3[nH]2)o1	54.2*	-0.8	7.1	1.3
C[C@H](CO)N1C[C@H](C)[C@H](CN(C)Cc2ccc(Oc3ccccc3)cc2)Oc2ccc(NC(=O)Nc3ccc4c(c3)OCO4)cc2CC1=O	/	/	-4.2	/
Cc1noc(C)c1S(=O)(=O)Nc1ccc2c(c1)C(=O)N([C@@H](C)CO)C[C@@H](C)[C@@H](CN(C)Cc1ccc3c(c1)OCO3)O2	/	/	7.3	/
COCc1nnc(NS(=O)(=O)c2ccc(C)cc2)s1	-4.0	-1.1	7.8	3.1
